Screens deposited in PubChem BioAssay by Johns Hopkins Ion Channel Center.
In the library only some 4.1% were active in any assay of this set; here they are far more common.
MrgX1 PAM – human MrgX1 positive allosteric modulation, primary screen; Q96LB2; MrgX1-HEK293, Fluo-4 calcium flux, FDSS; stronger effect = higher value; B-score at 10 µM; 310,000 tested, 0.63% active;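 active = plate-corrected calcium response at least 3 library SD above typical, normal starting fluorescence, not activating the receptor alone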;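 also: compound read alongside a low EC10 to EC30 dose of BAM8-22 agonist; peak minus trough fluorescence over baseline measured at the second addition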
Target sequence (Q96LB2 whole entry, looked up): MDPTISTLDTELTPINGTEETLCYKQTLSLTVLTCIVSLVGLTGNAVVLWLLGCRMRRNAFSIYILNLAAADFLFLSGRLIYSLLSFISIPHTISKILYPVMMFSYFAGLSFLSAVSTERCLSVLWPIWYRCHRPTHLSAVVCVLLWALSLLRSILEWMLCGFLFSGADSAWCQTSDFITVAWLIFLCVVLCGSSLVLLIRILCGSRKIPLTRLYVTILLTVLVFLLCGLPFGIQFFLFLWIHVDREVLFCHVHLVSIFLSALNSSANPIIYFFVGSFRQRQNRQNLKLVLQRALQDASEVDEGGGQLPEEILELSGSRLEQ
Kir21 block – Kir2.1 (mouse) channel inhibition; P35561; HEK293-Kir2.1, FluxOR thallium flux fluorescence; stronger effect = lower value; B-score at 10 µM; 310,000 tested, 0.85% active;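 active = fluorescence ratio B-score at or below minus 3 SD of library scores, with starting-brightness B-score within 2 SD, cut at about -4.2 in these data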;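 also: channel flux triggered by added potassium and thallium sulfate stimulus; B-score of peak minus minimum fluorescence over baseline after thallium stimulus; more negative B-score means stronger Kir2.1 block with less thallium influx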
RGS4 block – inhibitors of human RGS4; AID 463165; B-score at 10 µM; P49798; HEK293 M3R/RGS4 inducible, Fluo-4 calcium flux; stronger effect = higher value; triggered by carbachol at its EC20; 310,000 tested, 0.45% active;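 active = B-score, a plate-corrected calcium signal, over three deviations above library mean, with baseline fluorescence within five deviations of library mean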;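 also: RGS4 expression induced by doxycycline in cells with stable M3 receptor; B-score is computed from the integrated fluorescence ratio over baseline after carbachol; higher B-score means a larger calcium signal and so more RGS4 inhibition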
Target sequence (P49798 whole entry, looked up): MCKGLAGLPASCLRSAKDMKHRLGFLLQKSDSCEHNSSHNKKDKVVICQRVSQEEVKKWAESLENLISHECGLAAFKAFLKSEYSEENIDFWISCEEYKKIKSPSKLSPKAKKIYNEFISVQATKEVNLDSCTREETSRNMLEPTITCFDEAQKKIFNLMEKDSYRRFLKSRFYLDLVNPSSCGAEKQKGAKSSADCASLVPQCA
MrgX1 antagonist – antagonists of human MrgX1 receptor; MRGX1-HEK293 calcium flux, Fluo-4, BAM8-22 antagonism; stronger effect = lower value; Q96LB2; B-score at 10 µM; AID 588676; 310,000 tested, 1.3% active;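 active = calcium-response B-score plate-corrected more than 3 library SD below zero, starting fluorescence within 5 deviations, no agonist response on first addition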;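 also: peak minus trough fluorescence over baseline after final BAM8-22 challenge near maximal dose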
RGS4 act – potentiators or activators of RGS4; AID 463111; B-score at 10 µM; 310,000 tested, 0.92% active; HEK293 M3R/inducible RGS4, carbachol calcium flux Fluo4; stronger effect = lower value;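 active = B-score of the integrated calcium signal more than 4 SD below the library mean, with starting fluorescence not abnormally high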;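 also: negative B-score means reduced calcium response which marks RGS4 activation or potentiation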
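Reagent: ECmax carbachol challenge; Test system: M3R-expressing HEK293 line, RGS4 induced by doxycycline; Schedule: overnight RGS4 induction, 30 min dye load 37 °C, 20 min compound RT; Detection: calcium dye Fluo4 fluorescence; Read-out: Agonist-evoked peak-minus-minimum fluorescence over baseline, integrated ratio, B score.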
MrgX1 agonist – activates human MrgX1 receptor signaling; 310,000 tested, 0.44% active; Q96LB2; B-score at 10 µM; MrgX1-HEK293 cells, Fluo-4 calcium fluorescence, agonist mode; stronger effect = higher value;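 active = calcium response B-score plate-corrected fluorescence ratio at least 3 library SD, with starting fluorescence B-score inside 5 SD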
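times = overnight plating, then 30 min 37 °C plus 30 min room-temperature dye loading | assay system = stable human MrgX1 HEK293 cell line | input = fifteen thousand cells per well | signal = kinetic calcium dye fluorescence, Fluo-4 NW | dosing = compound delivered in addition one of three | read-out = B-scored fluorescence response ratio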
MrgX1 antag conf – human MrgX1 receptor antagonism, re-confirmation screen; remaining BAM8-22 calcium response % of control (stronger effect = lower value), % at 10 µM; AID 602420; shares compounds with MrgX1 antagonist; 2,300 tested, 19% active; MrgX1-HEK293, BAM8-22 calcium flux, Fluo-4; stronger effect = lower value;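 active = remaining agonist calcium response no higher than 100% minus 3 SD of agonist-only control wells, with starting fluorescence near control levels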;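 also: agonist BAM8-22 given at a near maximal EC90 to ECmax level; peak minus minimum fluorescence divided by baseline after agonist addition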
HEK293 Ca flux – counter-screen for MrgX1 antagonists: effect in parental HEK293 cells; shares compounds with MrgX1 antagonist; Fluo-4 calcium fluorescence, FDSS; fluorescence ratio F(max-min)/F0 at 10 µM; 4,000 tested, 2% active; AID 624111;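 active = duplicate-averaged calcium fluorescence ratio at least three times the standard deviation of buffer wells, a nonspecific response in parental cells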
HEK293 Ca counter – MrgX1 allosteric activator counter-screen hit in parental HEK293 cells; shares compounds with MrgX1 antagonist; parental HEK293 calcium flux, Fluo-4 fluorescence ratio; stronger effect = higher value; fluorescence ratio F(max-min)/F0 at 10 µM; 4,000 tested, 0.4% active; AID 624114;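 active = calcium fluorescence ratio, averaged over duplicates, at least 3 SD of the buffer-well ratio, meaning a nonspecific response in receptor-free cells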;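 also: untransfected parental HEK293 lacking MrgX1 used as counterscreen for MrgX1 allosteric activators; fluorescence change taken during the second addition on a kinetic imager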
HEK293 Ca cntr2 – activity in parental HEK293 cells lacking MrgX1 receptor. shares compounds with MrgX1 antagonist. AID 624115. fluorescence ratio F(max-min)/F0 at 10 µM. 4,000 tested, 8.7% active. Fluo-4 calcium fluorescence (FDSS); stronger effect = higher value;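 active = calcium fluorescence ratio at least three times the spread of buffer wells, meaning a non-specific response in parental cells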
The depositor's hits bear a star; i = inactive; . = no result given.

SMILES	MrgX1 PAM	Kir21 block	RGS4 block	MrgX1 antagonist	RGS4 act	MrgX1 agonist	MrgX1 antag conf	HEK293 Ca flux	HEK293 Ca counter	HEK293 Ca cntr2
Cc1cc(C2N=C(N)Nc3nc4ccccc4n32)c(C)n1-c1ccccc1Cl (centres undefined)	i	-0.19	i	-5.54*	i	i	i	i	i	i
COc1cccc(-c2nc(CS(=O)(=O)CC(=O)N3CCc4ccccc43)c(C)o2)c1	i	-0.06	i	-4.88*	i	i	i	i	i	i
CCC(C)NC(=O)Cn1cc2c(n1)CCC(C)C2 (centres undefined)	i	1.23	i	i	i	i	.	.	.	.
CC1(c2ccccc2)CC(C)(C)n2c(O)c(C3=NC(=S)NC3=O)c3cccc1c32 (centres undefined)	i	-0.38	i	i	i	i	.	.	.	.
Cc1ccc(NC(=O)CC2=NC(=O)C(CC(=O)Nc3ccccc3F)S2)cc1 (centres undefined)	i	-0.73	i	-4.91*	i	i	i	i	i	i
CC(C)[C@@H](C(=O)OCC(=O)Nc1ccc2c(c1)OCO2)N1C(=O)c2ccccc2C1=O	i	1.93	i	-5.26*	i	i	i	i	i	i
O=C1CCCC(O)=C1N=Nc1ccc(C(=O)O)cc1	i	0.54	i	i	i	i	.	.	.	.
O=C(NCc1cccs1)c1ccccc1F	i	1.08	i	-6.2*	i	i	i	i	i	i
O=C(NC1CCCC1)C(c1ccc(Cl)cc1)N1CCc2ccccc21 (centres undefined)	i	-0.06	i	-4.8*	i	i	i	i	i	i
CC(Oc1ccc(Br)cc1)C(=O)Nc1ccc(S(=O)(=O)N(C)C2CCN(C)CC2)cc1 (centres undefined)	i	-1.01	i	-16.4*	i	i	i	i	i	48.5*
CN1CCN(C(=S)Nc2ccc(Oc3ccccc3)cc2)CC1	i	1.15	i	i	i	i	.	.	.	.
CC1(C)CC(=O)C(C=Nc2cc(C(=O)c3ccccc3)ccc2N)=C(O)C1	i	0.1	i	-6.79*	i	i	73.4%*	i	i	i
CCCn1c(N)c(NCCN2CCOCC2)c(=O)[nH]c1=O	i	0.17	i	-5.88*	i	i	i	i	i	i
Cc1ccc(OCC(=O)NC(=S)Nc2cccc(NC(=O)c3ccc(Cl)cc3Cl)c2)cc1	i	0.08	i	i	i	i	.	.	.	.
O=C(CSC1=NCCS1)N1CCN(c2ccc(Cl)cc2)CC1	i	0.54	i	-6.34*	i	i	i	i	i	i
CN(CCN1CCOCC1)C(=O)CC1C(=O)NCCN1Cc1ccccc1F (centres undefined)	i	-0.98	i	-8.63*	i	i	i	i	i	i
CC(Oc1ccc(-c2nnco2)cc1)C(=O)N1CCOCC1 (centres undefined)	i	0.29	i	i	i	i	.	.	.	.
Cc1cc(=O)oc2c3c(cc(OCC(=O)NCc4ccncc4)c12)OC(C)(C)CC3	i	-0.38	i	-4.87*	i	i	75.6%*	i	i	i
COc1ccc(CCc2nnc(CCC(=O)NCc3cc(C(C)C)no3)o2)cc1	i	1.03	i	i	i	i	.	.	.	.
Cc1ccc(N(CC(=O)N2CCN(C3CCCCC3)CC2)S(=O)(=O)c2cccnc2)cc1	i	.	.	-8.76*	.	i	i	i	i	i
O=C(O)c1ccccc1NC(=O)C1CCCO1 (centres undefined)	i	-0.14	i	i	i	i	.	.	.	.
Cc1cc(NCCN2CCOCC2)n2c(nc3ccccc32)c1C#N	i	2.11	i	i	i	i	.	.	.	.
Nc1c(C(=O)Nc2ccccc2F)sc2nc(-c3ccco3)ccc12	i	0.9	i	-5.26*	i	i	77.8%*	i	i	i
O=C1CC(N2CCN(Cc3ccccc3)CC2)C(=O)N1CCc1ccccc1 (centres undefined)	i	-0.73	i	-5.41*	i	i	i	i	i	i
Cc1ccc(-n2ccnc(SCC(=O)NCCc3ccccc3)c2=O)cc1F	i	-0.45	i	-4.62*	i	i	i	i	i	i
SMILES	MrgX1 PAM	Kir21 block	RGS4 block	MrgX1 antagonist	RGS4 act	MrgX1 agonist	MrgX1 antag conf	HEK293 Ca flux	HEK293 Ca counter	HEK293 Ca cntr2
Cn1c(C(=O)N2CCC(C(N)=O)CC2)cc2cc(Cl)ccc21	i	0.16	i	-6.11*	i	i	i	i	i	i
Cc1cc(C)n(CC(O)Cn2c3ccccc3c3ccccc32)n1 (centres undefined)	i	-1.08	i	i	i	i	.	.	.	.
O=C(COC(=O)c1ccc(O)cc1)Nc1cccc(S(=O)(=O)N2CCCCC2)c1	i	-0.37	i	i	i	i	.	.	.	.
CN1CCc2c(sc3c2C(=O)NC(c2ccccc2)N3)C1 (centres undefined)	i	-0.44	i	-9.47*	i	i	i	i	i	i
O=C(CN1C(=O)NC2(CCCCC2)C1=O)Nc1cccc(S(=O)(=O)N2CCOCC2)c1	i	-0.72	i	-5.38*	i	i	i	i	i	i
O=C(Nc1cccc(O)c1)c1ccc(NC(=O)c2cccs2)cc1	i	1.04	i	i	i	i	.	.	.	.
Cc1ccc(S(=O)(=O)N2CCCN(C)CC2)cc1	i	-0.31	i	i	i	i	.	.	.	.
Cc1cccc(C(=O)Nc2scc(-c3ccc(Br)cc3)c2C(=O)O)c1	i	2.19	i	i	i	i	.	.	.	.
O=C(CCC(=O)Nc1cccnc1)Nc1cccnc1	i	1.14	i	-4.84*	i	i	i	i	i	i
CCOc1ccc(CCNC(=O)C2CC(=O)N(c3ccccc3OCC)C2)cc1OCC (centres undefined)	i	-3.03	i	i	i	i	.	.	.	.
c1ccc(C2=Nc3ccccc3NC(c3ccccc3)C2)cc1 (centres undefined)	i	-0.07	i	i	i	i	.	.	.	.
